STAT3 activator = IL-6 driven STAT3 reporter potentiators, primary screen, U3A cells, luciferase, luminescence, MLSCN library | activation (% of control), % at 5.6 µM | 0.91% of 190,000 active | IL-6 STAT3-luciferase reporter; 100% = signal with IL-6 EC80 alone;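 active means activation above the screen-wide mean of compound activation plus 3 SD, cut at about 130% in these data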;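 further: 0% = background luminescence of wells with medium and substrate only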
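system = STAT3-luciferase reporter U3A cells | reagent = IL-6 stimulus at 33 ng/mL final | timing = 1 h compound pre-exposure, 6 h IL-6 stimulation, 37 °C | measured by = luminescence | evaluation = % activation versus median of IL-6-stimulated wells | control set = IL-6-only wells as 100% reference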
STAT1 act = STAT1 signaling activators, primary screen, cell-based, HTS, luciferase reporter | NIH 3T3 STAT1-luciferase reporter, IFN-gamma, luminescence; 100% = IFN-gamma alone, no compound | activation (% of control), % at 5.5 µM | 2.6% of 200,000 active;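 active means activation above the screen-wide mean activation plus 3 SD, cut at about 130% in these data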;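 further: raw ratio to IFN-gamma control signal so 100% means no change and 0% no light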
STAT3 blocker = IL-6 driven STAT3 reporter inhibitors, primary screen, U3A cells, luciferase, luminescence, MLSCN library | IL-6 STAT3-luciferase reporter; host cell line lacks STAT1 | inhibition, % at 5.5 µM | 0.89% of 190,000 active | AID 862, 2007;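 active means inhibition above the mean inhibition across all screened compounds plus 3 SD, cut at about 44% in these data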;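 further: 0% = DMSO only wells and 100% = 100 µM nifuroxazide control wells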
STAT1 inh = STAT1 signaling inhibitors, primary screen, cell-based, HTS, luciferase reporter | NIH 3T3 STAT1-luciferase reporter, IFN-gamma, luminescence | inhibition, % at 5.5 µM | 0.35% of 200,000 active | AID 920, 2007;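 active means inhibition above a set limit, the mean inhibition across all tested compounds plus 3 SD, cut at about 34% in these data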;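 further: 0% = IFN-gamma with DMSO and 100% = IFN-gamma with 300 µM nifuroxazide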
* = called active by the depositor; nt = not tested or not shown. The list is not random: actives were taken first. Their share in the collection is about 4.3%.

SMILES	STAT3 activator	STAT1 act	STAT3 blocker	STAT1 inh
O=C(Nc1ccon1)c1ccc(N2CCCCC2)c([N+](=O)[O-])c1	110	150*	-5	-58
COc1cccc(NC(=O)c2ccncc2)c1	99	104	8	-5
Clc1ccc(-c2cc3ccccc3[nH]2)cc1	108	131*	1	-34
CCOc1ccc(-c2nc(-c3cccnc3)no2)cc1	68	140*	37	-44
Cc1cccc(OCC(=O)Nc2cccc(-c3nnc(-c4ccccc4)o3)c2)c1C	89	130*	18	-32
CCOc1ccc2nc(NC(=O)Cc3cccs3)sc2c1	108	129*	-3	-31
Cc1csc(SCc2nnc(-c3ccccc3Br)o2)n1	98	134*	7	-37
CC(C)c1cc(C(=O)NCCc2ccccc2)no1	105	133*	7	-37
COc1cc(NC(=O)C/C(C)=N/NC(=O)c2cccs2)c(OC)cc1Cl	117	139*	-17	-41
COc1ccccc1/C=N/Nc1cc(N(C)C)nc(N(C)C)n1	99	91	7	7
O=C(/C=C/c1cnc2ccccc2n1)NC12CC3CC(CC(C3)C1)C2	97	150*	3	-55
CCc1ccc(CNc2ccc3c(c2)ncn3C)cc1	111	148*	-5	-53
COc1ccc(C(CNC(=O)c2ccccc2SC)N(C)C)cc1 (centres undefined)	97	106	11	-8
C=CCN(CC=C)CCCOc1ccc(Br)cc1Cl	100	102	4	-4
CCOC(=O)c1c(C)n(OCc2ccccc2)c2ccc3c(no[n+]3[O-])c12	102	109	2	-11
CC(=O)Nc1nc(-c2ccc(Cl)cc2)ns1	104	124	-3	-26
CNS(=O)(=O)c1ccc(NS(=O)(=O)c2ccccc2F)cc1	94	100	7	0
COc1ccc2nc(NC(=O)CSc3nnnn3C)sc2c1	94	142*	11	-47
O=C(CSCc1nc2c(nnn2Cc2ccc(F)cc2)c(=O)[nH]1)Nc1cccc(C(F)(F)F)c1	106	104	-3	-6
COc1cc(CN2CCCC(C(=O)c3ccc4c5c(cccc35)CC4)C2)cc(OC)c1O (centres undefined)	103	101	4	-3
O=C(Nc1ccc(-c2cn3ccccc3n2)cc1)c1cccs1	87	134*	20	-37
COc1ccc(/C=C/C(=O)Oc2cc(C)[nH]c(=O)c2[N+](=O)[O-])cc1OC	103	93	0	6
COc1ccc(/C=N/N=C(\N)c2nonc2N)cc1OC	88	141*	18	-46
Clc1ccc(Cn2nnc(-c3ccccc3)n2)cc1	95	113	7	-14
CCOc1cc(C=O)ccc1OCc1cc(=O)n2cc(C)ccc2n1	91	96	15	3
SMILES	STAT3 activator	STAT1 act	STAT3 blocker	STAT1 inh
CC1(C)CC(NC(=O)c2ccccn2)CC(C)(C)N1O	96	98	8	1
Cc1cc(C(=O)N2CCN(Cc3ccccc3)CC2)on1	96	98	13	3
O=C(c1cc(-c2ccc(Cl)c(Cl)c2)on1)N1CCCC1	85	103	19	-2
Cc1ccccc1CNc1nnnn1C	99	101	6	-4
O=C(CSc1ccsc1[N+](=O)[O-])NCCc1ccccc1	136*	100	-37	0
COc1ccc2cc(-c3[nH]ncc3CN3CCCC3c3nonc3C)ccc2c1 (centres undefined)	105	116	-3	-20
O=C(Nc1nc2cc3c(cc2s1)OCCO3)c1ccncc1	78	132*	27	-34
COc1ccc(CNc2ccc(C)c(C)c2)cc1	105	130*	0	-32
Cc1ccc(NC(=S)c2nc3ccccc3s2)cc1	95	134*	7	-37
Cc1cccc(Nc2cc(C)c3c(O)cccc3n2)c1C	96	97	4	4
O=c1c(Cl)c(N2CCN(c3ccc(F)cc3)CC2)cnn1-c1nc2ccccc2s1	103	140*	0	-45
CSc1cccc(NC(=O)c2ccccn2)c1	90	142*	16	-49
CC(=O)c1cnc(Nc2cccc(C)c2)s1	92	134*	17	-36
COCCn1c(SCC(=O)NCCc2ccc(OC)c(OC)c2)nc2c([nH]c3ccccc32)c1=O	135*	89	-38	11
O=C(Nc1nc2cc3c(cc2s1)OCO3)C1=COCCO1	26	55	86*	49*
COc1ccc(Cl)cc1NC(=O)c1cnc2sccn2c1=O	99	104	1	-3
N#CCC(=O)N/N=C/c1cc(-c2ccccc2)n(-c2ccc(Cl)cc2)c1-c1ccccc1	114	93	-15	7
CC(C)n1c(-c2ccco2)csc1=Nc1cccnc1	135*	91	-34	10
COc1cc(OC)c(OC)cc1/C=C/c1cc(C(F)(F)F)[nH]c(=O)n1	94	92	11	8
COCC(=O)Nc1nc2ccccc2s1	109	120	-11	-21
C=CCOC(=O)C1=C[C@H](c2cn(C(C)=O)c3ccccc23)C[C@H](OCCCCO)O1	nt	74	nt	29
COc1ccc(NC(=O)Nc2cccs2)cc1Cl	98	130*	13	-34
Oc1ccc(N=Cc2ccc(OCc3ccccc3)cc2)cc1	103	142*	-2	-44
COc1cccc(Cn2c(C3CC3)nc3ccc(NC(=O)c4ccco4)cc3c2=O)c1	83	111	22	-12
Cc1ccccc1-c1nc(-c2ccccn2)no1	24	29	99*	77*
SMILES	STAT3 activator	STAT1 act	STAT3 blocker	STAT1 inh
O=C(c1cnn(-c2ccccc2)c1)c1ccccc1O	72	118	36	-20
Nc1nc(CSc2ncn(-c3ccccc3)n2)cs1	109	132*	-5	-35
O=C1CCCCC1C(=O)c1cn(-c2ccc(Cl)c(Cl)c2)nn1 (centres undefined)	99	129*	12	-33
Cc1ccc(S(=O)(=O)/N=C(\N)Nc2nc(C)c3ccc(C)cc3n2)cc1	69	106	42	-3
O=C(NCCCN1CCCC1=O)C1CCCO1 (centres undefined)	94	100	12	-3
C=C(C(=O)c1ccccc1)C(CC(=O)c1ccccc1)c1ccccc1 (centres undefined)	93	92	8	9
Cc1ccc(NC(=O)CCn2ccc([N+](=O)[O-])n2)nc1	82	104	20	-5
Cc1ccc(NC2=C/C(=N/S(=O)(=O)c3cccs3)c3ccccc3C2=O)cc1C	106	98	2	2
COCc1cc(C)nc(OCC(=O)N/N=C/c2ccc(-c3cc([N+](=O)[O-])ccc3Cl)o2)c1C#N	99	103	12	-4
Cc1cc(NC(=S)NC(=O)C2CC2)ccc1Br	119	139*	-29	-43
CN(C)CCCN=c1cc(-c2ccccc2)oc2ccc(Cl)cc12	104	148*	-1	-54
Cc1ccccc1-c1nnc(-c2ccc(Br)cc2)o1	101	150*	2	-55
Cc1cccc(N2CCN(C(=O)CCCOc3ccccc3)CC2)c1C	115	132*	-12	-35

From PubChem
